Measurements published in publication PMC7564327 (Acta Pharmaceutica Sinica. B, 2020).

Assays:
hOATP1B3 = molecular target: T1, hOATP1B3 (Homo sapiens, UniProt Q9NPD5); experiment: Cellular uptake and kinetics in HEK293-hOATP1B3 vs Mock cells; type: in vitro ADME; conditions: 100 μmol/L, substrate if >2-fold of wild type
T1 sequence (Q9NPD5 1-702): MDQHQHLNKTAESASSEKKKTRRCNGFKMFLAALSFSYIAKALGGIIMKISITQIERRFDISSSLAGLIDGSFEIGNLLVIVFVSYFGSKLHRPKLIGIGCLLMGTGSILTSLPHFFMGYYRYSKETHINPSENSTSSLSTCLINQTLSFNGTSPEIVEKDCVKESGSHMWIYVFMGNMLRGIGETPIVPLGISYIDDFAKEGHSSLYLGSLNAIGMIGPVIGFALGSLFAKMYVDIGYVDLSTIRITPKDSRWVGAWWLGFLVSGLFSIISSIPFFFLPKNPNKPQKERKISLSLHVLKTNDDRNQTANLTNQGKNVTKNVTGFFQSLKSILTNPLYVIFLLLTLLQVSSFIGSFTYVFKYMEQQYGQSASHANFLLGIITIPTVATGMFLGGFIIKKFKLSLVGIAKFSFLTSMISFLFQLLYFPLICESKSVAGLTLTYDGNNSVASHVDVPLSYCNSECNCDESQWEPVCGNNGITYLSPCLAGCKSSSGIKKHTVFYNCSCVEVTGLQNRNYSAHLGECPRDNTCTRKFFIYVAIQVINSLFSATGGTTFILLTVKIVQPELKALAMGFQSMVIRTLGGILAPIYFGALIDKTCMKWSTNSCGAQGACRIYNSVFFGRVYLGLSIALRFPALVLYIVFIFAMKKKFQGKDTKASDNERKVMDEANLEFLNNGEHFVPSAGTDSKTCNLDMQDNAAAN
In short: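 Transfected cells and matching Mock cells were seeded at 2 × 10⁵ cells/mL and grown 2 days. After a DPBS (pH 7.4) wash and 10 min preincubation at 37 °C, cells took up 100 μmol/L test compound for 2–5 min at 37 °C. Uptake was stopped with three ice-cold DPBS washes, followed by methanol extraction and HPLC–MS. Values were normalised to BCA protein and compared with Mock.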

hOAT1 = molecular target: T2, hOAT1 (Homo sapiens, UniProt Q4U2R8); experiment: Inhibition of 14C-PAH uptake in MDCK-hOAT1 cells; type: in vitro ADME; conditions: for inhibition of the activity of hOAT1: 100 μmol/L IPT, ISP, 100 μg/mL AD extract, substrate 14C-PAH
T2 sequence (Q4U2R8 1-563): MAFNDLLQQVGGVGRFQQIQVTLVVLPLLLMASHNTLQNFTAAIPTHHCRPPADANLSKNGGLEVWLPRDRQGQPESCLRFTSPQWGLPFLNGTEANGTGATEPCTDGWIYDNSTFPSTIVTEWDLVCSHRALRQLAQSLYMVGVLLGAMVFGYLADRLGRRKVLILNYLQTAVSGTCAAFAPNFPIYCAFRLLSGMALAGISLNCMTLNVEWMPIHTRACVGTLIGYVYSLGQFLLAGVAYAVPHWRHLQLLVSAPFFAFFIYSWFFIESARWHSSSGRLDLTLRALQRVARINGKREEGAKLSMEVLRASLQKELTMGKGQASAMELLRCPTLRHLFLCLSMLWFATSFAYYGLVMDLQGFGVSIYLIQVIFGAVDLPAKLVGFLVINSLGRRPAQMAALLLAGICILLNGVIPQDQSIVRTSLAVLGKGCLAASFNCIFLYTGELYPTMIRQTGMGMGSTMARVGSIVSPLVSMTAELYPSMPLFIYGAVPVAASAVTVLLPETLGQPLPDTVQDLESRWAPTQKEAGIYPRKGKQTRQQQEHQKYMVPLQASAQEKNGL
In short: (§1)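 Test compounds were made as DMSO stocks (20 mmol/L, or 10 mg/mL for extract) and diluted in PBS to a final DMSO below 0.5%. Cells were exposed at 37 °C to probe plus or minus test compound. The probe was 5 μmol/L ¹⁴C-PAH for 5 min (hOAT1) or 50 nmol/L ³H-estrone sulfate for 2 min (hOAT3, hOATP2B1). Screens used 100 μmol/L (extract 100 mg/L); IC50 came from varied concentrations. Cells were then given three cold DPBS washes, lysed in 0.1 mol/L NaOH and read by scintillation counting. Data are mean ± SD, n = 3.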

hOAT3 = molecular target: T3, hOAT3 (Homo sapiens, UniProt Q8TCC7); experiment: Inhibition of 3H-ES uptake in S2-hOAT3 cells; type: in vitro ADME; conditions: for inhibition of the activity of hOAT3: 100 μmol/L IPT, ISP, 100 μg/mL AD extract, substrate 3H-ES
T3 sequence (Q8TCC7 1-542): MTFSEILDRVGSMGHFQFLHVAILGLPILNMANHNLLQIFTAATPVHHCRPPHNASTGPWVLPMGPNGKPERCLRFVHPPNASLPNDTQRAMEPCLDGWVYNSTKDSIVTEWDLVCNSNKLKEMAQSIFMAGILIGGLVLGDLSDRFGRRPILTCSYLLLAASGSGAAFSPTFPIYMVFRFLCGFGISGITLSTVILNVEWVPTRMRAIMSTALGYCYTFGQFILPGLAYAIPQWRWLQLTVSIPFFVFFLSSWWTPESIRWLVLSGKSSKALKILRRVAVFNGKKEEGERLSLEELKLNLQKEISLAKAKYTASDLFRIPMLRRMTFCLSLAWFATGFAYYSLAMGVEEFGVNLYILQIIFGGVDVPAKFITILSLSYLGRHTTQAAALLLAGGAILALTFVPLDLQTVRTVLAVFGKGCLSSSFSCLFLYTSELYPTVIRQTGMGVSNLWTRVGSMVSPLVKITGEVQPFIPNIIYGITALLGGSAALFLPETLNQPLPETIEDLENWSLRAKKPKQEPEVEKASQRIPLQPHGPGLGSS
In short: as §1

mOatp1a4 = experiment: qRT-PCR of mOatp1a4 mRNA in liver of treated mice; type: in vivo; conditions: mice given 20 mg/kg TDE with 20 mg/kg IPT, ISP or 200 mg/kg AD extract, 4 h
mOatp1b2 = experiment: qRT-PCR of mOatp1b2 mRNA in liver of treated mice; type: in vivo; conditions: mice given 20 mg/kg TDE with 20 mg/kg IPT, ISP or 200 mg/kg AD extract, 4 h

Row | SMILES | accumulation in HEK293-hOATP1B3 vs HEK293 wild type (hOATP1B3) | IC50 (hOAT1) [µM] | inhibition of the activity of hOAT1 (hOAT1) | IC50 (hOAT3) [µM] | inhibition of the activity of hOAT3 (hOAT3) | mRNA level of mOatp1a4 decreased to, compared to TDE alone (mOatp1a4) [%] | mRNA level of mOatp1b2 decreased to, compared to TDE alone (mOatp1b2) [%]
1 | CC(C)=CCOc1c2occc2cc2ccc(=O)oc12 [IPT, imperatorin] | no significant differences | 31.7 | significantly inhibited | 2.74 | significantly inhibited | 36 | 61
2 | CC(C)=CCOc1c2ccoc2cc2oc(=O)ccc12 [ISP, isoimperatorin] | no significant differences | 26.8 | significantly inhibited | 11.7 | significantly inhibited | 61 | 50
